The values that follow come from PubChem BioAssay AID1019 (Sanford-Burnham Center for Chemical Genomics, 2008).

Structures are written as SMILES. Out of some 190,000 compounds screened, fewer than 10 were called active.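 How the source made its calls: active means over 50% inhibition of intestinal alkaline phosphatase at 20 µM in the single-dose screen; inactive means the rest.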 These entries were drawn from the full list.

The test system of this assay is alkaline phosphatase, intestinal [Bos taurus]. Nature of the assay: IAP enzyme activity blockers – biochemical, bovine IAP, CDP-star luminescence, selectivity assay for TNAP inhibitor project, primary screen (AID 1019). The conditions noted are these: purified bovine IAP, 30 min, at 20 µM, stronger effect = higher value. Summed up:
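System: purified bovine intestinal alkaline phosphatase (IAP) enzyme; Input: IAP diluted 1/65,000,000 in the well; Measured by: CDP-star luminescence signal; Compound dosing: 20 µM single dose; Incubation: 30 min reaction at room temperature.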
Take `COc1ccc(CCNC(=O)CN(c2ccccc2)S(C)(=O)=O)cc1`: the inhibition is -4% (inactive).

With `CCCc1nc2c([nH]1)C(c1cccnc1)C(C#N)=C(N)O2` (stereo unspecified), the inhibition was 8.5% (inactive).

With `CC(OC(=O)CCc1nc(=O)c2ccccc2n1C)C(=O)NCc1ccc2c(c1)OCO2` (stereo unspecified), the inhibition was -9.4% (inactive).

Regarding `O=c1[nH]c(=S)[nH]c2[nH]c(=S)[nH]c12`, the inhibition was 18.7% (inactive).

For `CC(C)N(Cc1nc(-c2ccc3c(c2)OCO3)no1)CC1CCC(=O)N1` (stereo unspecified), the inhibition is 2.1% (inactive).

Turning to `O=C(NC1CC1)c1ccc(-c2ccccc2)cc1`, the inhibition was -4.4% (inactive).

Regarding `O=C(O)CSCC(=O)Nc1ccc(C(F)(F)F)cc1`, the inhibition is 3.8% (inactive).

As to `COc1cc(OC)cc(C(=O)NCC(=O)OCc2csc(-c3ccccc3)n2)c1`, the inhibition is 1.4% (inactive).

Take `CNc1nccc(-c2ccc(Cl)cc2)c1C#N`: the inhibition is -1.9% (inactive).

Consider `O=C(c1ccc(C(F)(F)F)cc1)C1CCCN(C(=O)c2csnn2)C1` (stereo unspecified), for which the inhibition is 9.5% (inactive).

Take `CN1C(=O)/C(=C/c2ccco2)SC1=Nc1cccc(C(=O)O)c1`: the inhibition is -5.3% (inactive).

Regarding `COC(=O)CCC(=O)N1CCCC(CO)(Cc2ccccc2)C1` (stereo unspecified), the inhibition is 6.2% (inactive).

In the case of `CCN(CC)CCN(C(=O)c1cccc([N+](=O)[O-])c1)c1nc2ccc(OC)cc2s1`, the inhibition was 4.9% (inactive).

With `O=C(Nc1ccc([N+](=O)[O-])cc1)C1(c2ccccc2)CCOCC1`, the inhibition was 9.9% (inactive).

`Cc1noc(C)c1COc1cccc(C(=O)Nc2cccnc2)c1`: the inhibition was -7.5% (inactive).

Turning to `CC(C)CCNC(=O)c1cccnc1Sc1ccccc1`, the inhibition is -6.1% (inactive).

Consider `Brc1ccc(C2CC(c3ccccc3)=Nc3ccccc3N2)cc1` (stereo unspecified), for which the inhibition is 7.5% (inactive).

In the case of `Cc1ccc(C)c(Cn2nnc3c(=O)[nH]c(C(=O)Nc4ccc(F)cc4)nc32)c1`, the inhibition is 2.7% (inactive).

Take `COc1ccccc1CN(C)C(=O)C1(c2ccc(Cl)cc2)CC1`: the inhibition is 11.2% (inactive).

On to `COCCNC(=S)Nc1cc(S(=O)(=O)N2CCOCC2)ccc1N1CCCCC1`, for which the inhibition was -0.2% (inactive).

Consider `COc1ccc(S(=O)(=O)N2CCN(C(=O)c3cc(C)oc3C)CC2)cc1`, for which the inhibition was 4.3% (inactive).

Regarding `Cc1ccc(NC(=O)c2oc3ccccc3c2C)c([N+](=O)[O-])c1`, the inhibition was 21.2% (inactive).

Consider `Clc1ccc(-c2cc(C3CCNCC3)[nH]n2)c(Cl)c1`, for which the inhibition was 1% (inactive).

As for `COc1cccc(NC(=O)C(Sc2nnnn2C)c2ccccc2)c1` (stereo unspecified), the inhibition was -2.3% (inactive).

Consider `CCC1SC(CC)C(=O)N(CC(=O)NC2CCCCC2)C1=O` (stereo unspecified), for which the inhibition is 11.7% (inactive).

For the molecule `O=C(CCc1[nH]c2ccccc2c1Sc1ccccc1)N(CCO)CCO`, the inhibition was 14.8% (inactive).

On to `Cc1ccc(S(=O)(=O)N(Cc2ccc(Cl)cc2)c2ccccc2C(=O)NCc2cccnc2)cc1`, for which the inhibition is 15.3% (inactive).

Take `O=C(C/C(=N\NC(=O)c1ccccc1Br)C(F)(F)F)c1cccs1`: the inhibition was 5.9% (inactive).

Turning to `Cc1ccc(C(=O)N2CCN(S(=O)(=O)N3CCOCC3)CC2)cc1`, the inhibition was 9% (inactive).

Turning to `CCc1cccc(C)c1NC(=O)COC(=O)Cc1ccsc1`, the inhibition is -0.9% (inactive).

With `O=C(CSc1nncs1)NC1CCCc2ccccc21` (stereo unspecified), the inhibition is -2.1% (inactive).

`Cc1ccc2nc(C)cc(N/N=C/c3ccc(F)cc3)c2c1`: the inhibition was 0.2% (inactive).

With `O=C(COC(=O)Cn1cnc2ccccc2c1=O)NCC12CC3CC(CC(C3)C1)C2`, the inhibition was 12.5% (inactive).

With `O=C1CCC(CCC(=O)N2CCCC(C(=O)c3ccc(Cl)cc3)C2)=NN1` (stereo unspecified), the inhibition was -3% (inactive).

In the case of `CCC(C)CN1CCC(CO)(Cc2ccccc2Cl)CC1` (stereo unspecified), the inhibition is -18.6% (inactive).

As to `COc1ccc(N2C(=O)C(Cc3ccccc3)NC2=S)cc1` (stereo unspecified), the inhibition was -2.9% (inactive).

As to `COc1ccc(-n2cnnc2SCC(=O)Nc2cccc([N+](=O)[O-])c2)cc1`, the inhibition is 8.1% (inactive).

For `Cc1nc2scc(-c3cccs3)c2c(=O)n1N`, the inhibition is -37.2% (inactive).

On to `CCN(CC(=O)Nc1ccc(Cl)c(S(=O)(=O)N(C)C)c1)Cc1nc2ccccc2c(=O)[nH]1`, for which the inhibition is -108% (inactive).

Take `COc1cc(C(=O)Nc2cc(C(F)(F)F)ccc2-n2cncn2)cc(OC)c1OC`: the inhibition was -1.7% (inactive).

With `NS(=O)(=O)c1ccc(CCNC(=O)c2ccc(Cl)cc2[N+](=O)[O-])cc1`, the inhibition was -14.5% (inactive).

In the case of `Cc1nc2ccccn2c1C(=O)NN=C1CCN(C)CC1`, the inhibition is -6.8% (inactive).

As for `CC(=O)NNC1=Nc2ccccc2N(C)C(C)C1` (stereo unspecified), the inhibition is 26.5% (inactive).

As for `Clc1ccc(N/N=C/c2cccs2)nn1`, the inhibition was -1.4% (inactive).

Take `Cc1cccc(CSc2ccc(-c3cccs3)nn2)c1`: the inhibition is 14.5% (inactive).

As to `COC(=O)c1c(NC(=O)c2c(Cl)cnn2C)sc(C)c1C`, the inhibition is 0.9% (inactive).

As for `O=C(NCc1cccs1)c1cc(-c2ccccn2)nc2ccc(Br)cc12`, the inhibition was -9.8% (inactive).

Consider `CC1CCN(C(=O)c2ccc(S(=O)(=O)Cc3cc(F)ccc3F)c([N+](=O)[O-])c2)CC1`, for which the inhibition was 18.6% (inactive).

As for `COc1ccc(CCN=C2SCC(=O)N2Cc2ccccc2)cc1OC`, the inhibition is 3.1% (inactive).

For `COc1ccc(C(=O)NNC(=O)c2cc(C)[nH]n2)cc1`, the inhibition is -38.6% (inactive).

Regarding `CCN(CC)CCN(C(=O)c1ccc(N2C(=O)CCC2=O)cc1)c1nc2cc3c(cc2s1)OCO3`, the inhibition is -11.6% (inactive).

As to `CC(=O)Nc1ccc(C(=O)OCC(=O)Nc2ccc([N+](=O)[O-])cc2C(F)(F)F)cc1`, the inhibition is 34.7% (inactive).

As to `Cn1cc(CN2CCCCC2c2ccccn2)c(-c2ccc3c(c2)OCCO3)n1` (stereo unspecified), the inhibition was 6.3% (inactive).

With `COc1ccc(C(=O)Nc2ccc(N3CCC(C)CC3)cc2)cc1Br`, the inhibition was -10.7% (inactive).

`O=C(CSc1ccccc1)Nc1cc(Cl)ccc1Oc1ccccc1`: the inhibition is 6.2% (inactive).

As to `N/C(Cc1ccc([N+](=O)[O-])cc1)=N\OC(=O)C1CCCCC1`, the inhibition is -0.5% (inactive).

For `CCCCS(=O)c1snnc1C` (stereo unspecified), the inhibition is -11.4% (inactive).

With `C[C@@H]1NC(=O)c2cc([N+](=O)[O-])cc(F)c2NCCC[C@@H](C(N)=O)NC(=O)[C@H](CC(N)=O)NC1=O`, the inhibition was 38.7% (inactive).

For the molecule `CCN(CC)C(=O)Oc1ccc(OC(=O)N(CC)CC)cc1`, the inhibition is -10.3% (inactive).

For `CC(=O)NCC(=O)N(Cc1ccco1)C1(C(=O)NC2CCCC2)CCCCC1`, the inhibition is 3.8% (inactive).

For `CCOC(=O)c1c(CN(C)C)n(-c2ccccc2)c2cc(Br)c(O)cc12`, the inhibition is -6.7% (inactive).

For `CC(C)C(=O)Nc1ccc2oc(=O)ccc2c1`, the inhibition is 7% (inactive).

Regarding `CCOC(=O)/C(C#N)=C/c1ccc(N2CCCCC2)cc1`, the inhibition was 11.8% (inactive).

As to `CC(C)(c1ccccc1)c1ccc(OCCN)cc1`, the inhibition was 14.7% (inactive).

In the case of `COC(=O)Cc1ccc(NC(=S)NCc2ccco2)cc1`, the inhibition was 4% (inactive).

Take `COc1ccc(/C=N/N=C2/C(=O)Nc3ccccc32)cc1O`: the inhibition is 5% (inactive).

In the case of `COc1cc(NS(=O)(=O)c2ccc(NC(=O)CN3C(=O)c4ccccc4C3=O)cc2)ncn1`, the inhibition is 3.8% (inactive).

As to `CN(C)CCN=c1cc(-c2ccccc2)oc2ccc(Cl)cc12`, the inhibition was -8.9% (inactive).

`CC(C)(C)NC(=O)c1ccc(Cn2cc(C(F)(F)F)ccc2=O)cc1`: the inhibition was 4.3% (inactive).

For `Oc1ccc(N2CCN(C(=S)NCc3ccccc3)CC2)cc1`, the inhibition is 6.1% (inactive).

`CCCCN(CC)CCCNC(=O)c1ccc(CSc2nc3ccncc3[nH]2)cc1`: the inhibition was -24% (inactive).

With `O=C(CCc1ccccc1)Nc1nn[nH]n1`, the inhibition is 5.5% (inactive).

As to `CC1CCCN(CC(O)COc2ccc3c(c2)OCO3)C1` (stereo unspecified), the inhibition was 3.1% (inactive).

Take `Cc1ccccc1C1CC(c2cccs2)=NN1S(C)(=O)=O` (stereo unspecified): the inhibition was 18.1% (inactive).

As for `CCN(c1ccccc1)S(=O)(=O)c1ccc2[nH]c(=O)[nH]c2c1`, the inhibition is 3.4% (inactive).

Consider `O=S(=O)(NCCc1ccc(F)cc1)c1cccc2cccnc12`, for which the inhibition was 10.8% (inactive).

For the molecule `COc1cc(/C=C/C(=O)OCC(=O)N2CCOCC2)ccc1OCC#N`, the inhibition was -7.3% (inactive).

With `O=C(Cn1cnc2ccccc21)N/N=C/c1ccco1`, the inhibition was -22.7% (inactive).

For `CC1CC(C)CN(CCC(=O)Nc2ccc3c(c2)CCC3)C1` (stereo unspecified), the inhibition was -14.7% (inactive).

For the molecule `O=C(COC(=O)/C=C/c1ccc(S(=O)(=O)N2CCCCCC2)cc1)NCc1ccccc1Cl`, the inhibition was 14.5% (inactive).

For the molecule `CCCNC(=O)NC(=O)COC(=O)CC(NC(N)=O)c1ccc(Cl)cc1` (stereo unspecified), the inhibition is 7.6% (inactive).

Consider `Cc1c(C=O)c2ccccc2n1CC(=O)O`, for which the inhibition is -6.7% (inactive).

With `CCn1nc(C)c(CN2CCN(Cc3ccc(OC)c(C)c3C)C(CCO)C2)c1C` (stereo unspecified), the inhibition is -4.7% (inactive).

As for `COc1ccc(C2CC(c3cccs3)Nc3nnnn32)cc1` (stereo unspecified), the inhibition was 16.6% (inactive).

Turning to `CCN(CC)C(=O)N(CC)Cc1ccccc1`, the inhibition is -1.7% (inactive).

For the molecule `Cc1ccc(Nc2c(F)c(F)c(F)c(F)c2C(=O)O)c(C)c1`, the inhibition was 1.3% (inactive).

Take `C=CCN(c1ccc(Cl)cc1)S(=O)(=O)c1cccc(C(=O)OCC(=O)N(C)C)c1`: the inhibition is -6.8% (inactive).

With `Cn1cc(-c2ccccc2)cc(C#N)c1=O`, the inhibition is -3.4% (inactive).

As to `CC(C)(C)n1ncc2c(=O)n(Cc3ccc(Cl)cc3)cnc21`, the inhibition is -1.6% (inactive).

As for `CCCCCCCNc1nc(Cl)nc(NCCO)n1`, the inhibition is -10.7% (inactive).

Consider `CCOC(=O)C1(Cc2ccccc2C(F)(F)F)CCN(C(=O)c2cc(C)n(C)n2)CC1`, for which the inhibition was -5.4% (inactive).

Regarding `CCN(CC)CCNc1nc(-c2ccc(OC(F)F)cc2)c(C)s1`, the inhibition is -8.2% (inactive).

Turning to `O=C(Nc1cccc(F)c1)c1coc(=O)c(Br)c1`, the inhibition is 13.2% (inactive).

Regarding `COC(=O)c1ccc(C(=O)OC)c(NC(=S)N2CCN(c3ccc(F)cc3)CC2)c1`, the inhibition was -5.9% (inactive).

With `CC(NC(=O)CCC(=O)N1CCN(S(=O)(=O)c2ccc(Cl)cc2)CC1)c1ccccc1` (stereo unspecified), the inhibition was -56.8% (inactive).

For `COc1cc(C(=S)NC2CCCCC2)ccc1O`, the inhibition was 5.4% (inactive).

For the molecule `CCOc1ccc(NC(=S)NC(=O)/C=C/c2ccc(OC)cc2)c([N+](=O)[O-])c1`, the inhibition was -34% (inactive).

As for `C=CCO/N=C/C1=C(O)C(C(=O)OC)C(C)(C)CC1=O` (stereo unspecified), the inhibition is -21.8% (inactive).

For the molecule `CC(NC(=O)CC1SC(N)=NC1=O)c1ccccc1` (stereo unspecified), the inhibition is -8.1% (inactive).

On to `C/C(=N\NC(=O)c1ccc(CSc2nc(C)cc(C)n2)cc1)C1CCCCC1`, for which the inhibition is -2.1% (inactive).

Take `COc1ccc(OC)c(CNC(=O)c2cc(=O)[nH]c3ccc(S(=O)(=O)N4CCCC4)cc23)c1`: the inhibition is 9.9% (inactive).

Consider `Cc1cccc(NC(=O)c2nnn(-c3cccc(C(F)(F)F)c3)c2N)c1`, for which the inhibition was 6.8% (inactive).

In the case of `CCOC(=O)N1CCN(C(=O)C2CCN(Cc3ccc(OC)cc3OC)CC2)CC1`, the inhibition is 3.5% (inactive).

On to `O=C(NCCc1ccccc1)C1CCN(S(=O)(=O)c2ccc(Br)s2)CC1`, for which the inhibition was 2.9% (inactive).

`CSc1nc2c(c(=O)[nH]1)C(c1cccc(Cl)c1Cl)CC(=O)N2` (stereo unspecified): the inhibition was -12.6% (inactive).

`Cc1ccc(CCC(=O)Nc2ncc(Cc3cc(Cl)ccc3Cl)s2)o1`: the inhibition was 5.3% (inactive).

In general, inhibition refers to the relative decrease from the control value, in per cent.
